Reference: ChEMBL document CHEMBL1157434, “2-Aminopropane-1,2,3-tricarboxylic acid: Synthesis and co-crystallization with the class A beta-lactamase BS3 of Bacillus licheniformis” (Bioorg Med Chem Lett, 2008)

Tests used:
[1] = Inhibition of Bacillus licheniformis beta-lactamase BS3 in 25 mM acetate buffer at pH 5
Outline: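 Purified BS3 (1–100 nM) mixed with inhibitor and the chromogenic substrate nitrocefin. Ki obtained from a plot of V0/Vi (uninhibited over inhibited hydrolysis rate) against inhibitor concentration. Three independent runs.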

[2] = Inhibition of beta-lactamase TEM1 in 25 mM acetate buffer at pH 5
Outline: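 Hydrolysis rates were measured without and with inhibitor at varying concentrations. Ki was derived from a plot of V0/Vi against inhibitor concentration. Performed three times.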

[3] = target: Beta-lactamase OXA-10 (Pseudomonas aeruginosa) (UniProt P14489); test: Inhibition of Pseudomonas aeruginosa beta-lactamase Oxa-10 in 50 mM phosphate buffer at pH 7.2 at 100 uM; values are per cent of control
[4] = test system: Bacillus licheniformis; test: Inhibition of Bacillus licheniformis beta-lactamase BS3 in 50 mM phosphate buffer at pH 7.2 at 100 uM; values are per cent of control
[5] = test system: beta-lactamase BcII (Bacillus cereus); test: Inhibition of Bacillus cereus beta-lactamase Bc2 in 50 mM phosphate buffer at pH 7.2 at 100 uM; values are per cent of control
[6] = target: T1, Imipenem-hydrolyzing beta-lactamase (Enterobacter cloacae) (UniProt P52663); test: Inhibition of Enterobacter cloacae beta-lactamase NMCA in 50 mM phosphate buffer at pH 7.2 at 100 uM; values are per cent of control
T1 sequence (whole entry): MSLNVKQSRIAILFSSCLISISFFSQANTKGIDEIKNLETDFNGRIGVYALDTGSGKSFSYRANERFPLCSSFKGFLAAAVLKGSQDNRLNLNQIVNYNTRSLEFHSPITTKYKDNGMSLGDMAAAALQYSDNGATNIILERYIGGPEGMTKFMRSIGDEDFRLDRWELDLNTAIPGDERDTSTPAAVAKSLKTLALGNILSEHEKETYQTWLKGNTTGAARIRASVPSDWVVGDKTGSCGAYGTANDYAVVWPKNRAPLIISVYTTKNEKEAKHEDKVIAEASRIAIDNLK

[7] = Inhibition of beta-lactamase TEM1 in 50 mM phosphate buffer at pH 7.2 at 0.2 mM
[8] = test system: Enterobacter cloacae; test: Inhibition of Enterobacter cloacae beta-lactamase P99 in 50 mM phosphate buffer at pH 7.2 at 100 uM; values are per cent of control
[9] = Inhibition of beta-lactamase TEM1 in 50 mM phosphate buffer at pH 7.2 at 2 mM

Beta-lactamase OXA-10 (Pseudomonas aeruginosa), sequence (P14489 whole entry): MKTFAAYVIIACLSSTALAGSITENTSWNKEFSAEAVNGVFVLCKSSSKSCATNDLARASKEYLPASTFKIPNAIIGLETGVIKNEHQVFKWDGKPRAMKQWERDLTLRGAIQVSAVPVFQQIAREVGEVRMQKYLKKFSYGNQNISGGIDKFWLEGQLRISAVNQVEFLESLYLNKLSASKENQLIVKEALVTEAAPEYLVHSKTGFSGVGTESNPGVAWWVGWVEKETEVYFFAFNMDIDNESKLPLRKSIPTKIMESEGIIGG

Ki [2] [µM] | residual activity [3] [%] | residual activity [4] [%] | residual activity [5] [%] | residual activity [6] [%] | residual activity [7] [%] | residual activity [8] [%] | residual activity [9] [%] | SMILES | Ki [1] [µM]
1500 |  |  |  |  |  |  |  | O=C(O)CC(C(=O)O)C(O)C(=O)O (stereo unspecified) [ISOCITRATE] | 2200
 | 98 | 82 | 92 | 60 | 71 | 87 |  | CCOC(=O)CC(N)(CC(=O)OCC)C(=O)OCC | 
150 | 100 | 88 |  | 94 |  | 81 | 95 | NC(CC(=O)O)(CC(=O)O)C(=O)O | 

SMILES | Ki [2] [µM] | residual activity [3] [%] | residual activity [4] [%] | residual activity [5] [%] | residual activity [6] [%] | residual activity [7] [%] | residual activity [8] [%] | residual activity [9] [%] | Ki [1] [µM]
O=C(O)CC(O)(CC(=O)O)C(=O)O [CITRIC ACID] | 730 |  |  |  |  |  |  |  | 490
